Experimental data from ChEMBL document CHEMBL4138045 (Medchemcomm, 2017).
Active and inactive are the calls of the source. The rule behind the calls is not given here.

Columns and labels:
Mus musculus [1] = species: Mus musculus; assay: Selectivity ratio of Ki for mouse DOR to Ki for mouse MOR
Mus musculus [2] = assay: Antinociceptive activity in CD1 mouse at 30 mg/kg, sc after 30 mins by radiant heat tail flick method relative to control; type: functional
Outline: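 CD1 mice (n = 10) dosed sc at 30 mg kg-1. Radiant heat tail-flick tested 30 min after injection. Values given as mean ± SEM percent antinociception.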

[3] = molecular target: T1, Kappa-type opioid receptor (Mus musculus, UniProt P33534); assay: Displacement of [125I]BNtxA from mouse KOR expressed in CHO cell membranes after 90 mins by filter binding assay
T1 sequence (P33534 whole entry): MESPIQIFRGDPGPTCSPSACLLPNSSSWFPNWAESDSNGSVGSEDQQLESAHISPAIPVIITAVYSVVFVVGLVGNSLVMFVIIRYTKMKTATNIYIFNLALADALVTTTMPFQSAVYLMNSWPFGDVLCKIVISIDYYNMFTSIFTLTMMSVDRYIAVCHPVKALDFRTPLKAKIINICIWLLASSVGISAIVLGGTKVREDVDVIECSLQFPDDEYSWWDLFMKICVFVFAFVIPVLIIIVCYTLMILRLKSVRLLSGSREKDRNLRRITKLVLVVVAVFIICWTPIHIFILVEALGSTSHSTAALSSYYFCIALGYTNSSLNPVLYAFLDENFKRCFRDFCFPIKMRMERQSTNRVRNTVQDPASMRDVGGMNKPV
Outline: (§1)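 Competition binding with [125I]BNtxA (0.1 nM) in membranes of CHO cells expressing mouse MOR, DOR or KOR. Protein 10-20 μg mL-1, 90 min incubation. Ki obtained by nonlinear regression. At least 3 assays, mean ± SEM.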

[4] = molecular target: Kappa-type opioid receptor (Mus musculus) (UniProt P33534); assay: Agonist activity at mouse KOR expressed in CHO cell membranes assessed as induction of [35S]GTPgammaS binding after 90 mins by scintillation spectroscopy relative to U50488H; type: functional
Chain of Kappa-type opioid receptor (Mus musculus) (P33534 whole entry): as above

[5] = molecular target: Mu-type opioid receptor (Mus musculus) (UniProt P42866); assay: Agonist activity at mouse MOR expressed in CHO cell membranes assessed as induction of [35S]GTPgammaS binding after 90 mins by scintillation spectroscopy relative to DAMGO; type: functional
Chain of Mu-type opioid receptor (Mus musculus) (P42866 whole entry): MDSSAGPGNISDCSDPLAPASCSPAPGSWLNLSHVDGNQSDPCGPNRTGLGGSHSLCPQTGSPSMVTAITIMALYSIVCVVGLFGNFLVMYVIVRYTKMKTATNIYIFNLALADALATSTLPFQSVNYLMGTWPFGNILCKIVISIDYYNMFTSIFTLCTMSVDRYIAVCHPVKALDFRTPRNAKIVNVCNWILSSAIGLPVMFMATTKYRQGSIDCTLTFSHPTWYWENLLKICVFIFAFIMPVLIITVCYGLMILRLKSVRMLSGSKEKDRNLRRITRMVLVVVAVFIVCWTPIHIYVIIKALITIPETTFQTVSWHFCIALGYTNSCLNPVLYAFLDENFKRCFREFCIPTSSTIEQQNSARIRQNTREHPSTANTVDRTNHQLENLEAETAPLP

Mu-type opioid receptor [6] = molecular target: T2, Mu-type opioid receptor (Mus musculus, UniProt P42866); assay: Displacement of [125I]BNtxA from mouse MOR expressed in CHO cell membranes after 90 mins by filter binding assay; outline: as §1
T2 sequence (P42866 whole entry): as above

Mus musculus [7] = species: Mus musculus; assay: Selectivity ratio of Ki for mouse KOR to Ki for mouse MOR
Mu-type opioid receptor [8] = molecular target: T2, Mu-type opioid receptor; assay: Agonist activity at mouse MOR expressed in CHO cell membranes assessed as induction of [35S]GTPgammaS binding after 90 mins by scintillation spectroscopy; type: functional
Outline: (§2)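 Agonist-stimulated [35S]GTPγS binding in membranes from opioid receptor-transfected cells. Membrane protein 50 µg mL-1, 90 min incubation. Potency taken as EC50. Three separate assays, each in triplicate, reported as mean ± SEM.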

[9] = molecular target: Delta-type opioid receptor (Mus musculus, UniProt P32300); assay: Displacement of [125I]BNtxA from mouse DOR expressed in CHO cell membranes after 90 mins by filter binding assay; outline: as §1
Chain of Delta-type opioid receptor (P32300 whole entry): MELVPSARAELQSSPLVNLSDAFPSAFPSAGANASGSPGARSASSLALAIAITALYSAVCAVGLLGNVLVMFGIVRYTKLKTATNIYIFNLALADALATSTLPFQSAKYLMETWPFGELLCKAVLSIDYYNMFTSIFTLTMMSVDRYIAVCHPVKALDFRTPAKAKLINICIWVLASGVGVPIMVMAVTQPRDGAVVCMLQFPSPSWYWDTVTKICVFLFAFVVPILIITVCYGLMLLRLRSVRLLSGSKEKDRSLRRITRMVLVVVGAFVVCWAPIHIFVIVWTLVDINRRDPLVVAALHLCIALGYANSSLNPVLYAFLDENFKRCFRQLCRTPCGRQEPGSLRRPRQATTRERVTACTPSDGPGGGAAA

[10] = molecular target: T1, Kappa-type opioid receptor; assay: Agonist activity at mouse KOR expressed in CHO cell membranes assessed as induction of [35S]GTPgammaS binding after 90 mins by scintillation spectroscopy; type: functional; outline: as §2
Mus musculus [11] = assay: Antinociceptive activity in icv dosed CD1 mouse after 15 mins by radiant heat tail flick method; type: functional
Outline: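 Compounds given intracerebroventricularly to groups of mice (n = 5) as cumulative doses. Tail-flick tested 15 min later, at peak effect, to build the dose-response curve and ED50. Two independent determinations.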

Mus musculus [12] = assay: Antinociceptive activity in CD1 mouse at 30 mg/kg, sc after >24 hrs by radiant heat tail flick method; type: functional, organism-based
Outline: (§3)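 Time course in CD1 mice (n = 10) after sc dosing at 30 mg kg-1, measured by radiant heat tail flick. Two independent determinations.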

Mus musculus [13] = assay: Antinociceptive activity in CD1 mouse at 7.5 ug, icv after >24 hrs by radiant heat tail flick method; type: functional, organism-based
Outline: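 Time course in CD1 mice (n = 10) after icv administration of 7.5 µg, measured by tail flick. Two independent determinations.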

Mus musculus [14] = assay: Antinociceptive activity in CD1 mouse at 30 mg/kg, sc after 30 mins in presence of MOR antagonist beta-FNA by radiant heat tail flick method; type: functional, organism-based
Outline: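 CD1 mice (n = 10) given compound at 30 mg kg-1 sc, with or without β-funaltrexamine (40 mg kg-1 sc) 24 h before agonist. Tail-flick tested 30 min after the agonist.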

Mus musculus [15] = assay: Antinociceptive activity in CD1 mouse at 30 mg/kg, sc after 3 hrs by radiant heat tail flick method; type: functional, organism-based; outline: as §3

Row | SMILES | Ratio Ki (Mus musculus [1]) | MPE (Mus musculus [2]) | Ki [3] | Emax [4] | Emax [5] | Ki (Mu-type opioid receptor [6]) | Ratio Ki (Mus musculus [7]) | EC50 (Mu-type opioid receptor [8]) | Ki [9] | EC50 [10] | ED50 (Mus musculus [11]) | Activity (Mus musculus [12]) | Activity (Mus musculus [13]) | Activity (Mus musculus [14]) | Activity (Mus musculus [15])
1 | CN1CC[C@]23c4c5ccc(O)c4O[C@H]2[C@@H](NC(=O)c2cccnc2)C=C[C@H]3[C@H]1C5 | 27.5 | 35% | 19 nM | 87.9% | 114% | 1.25 nM | 15.2 | 2.83 nM | 34.4 nM | 58.8 nM | 0.51 µg | – | – | – | –
2 | CN1CC[C@]23c4c5ccc(O)c4O[C@H]2[C@@H](NC(=O)c2cccnc2)CC[C@@]3(O)[C@H]1C5 | 15 | – | > 100 nM | – | 121% | 6.91 nM | > 14.5 | 25.7 nM | 104 nM | – | – | – | – | – | –
3 | COc1ccc2c3c1O[C@H]1[C@@H](NC(=O)c4ccncc4)C=C[C@H]4[C@@H](C2)N(C)CC[C@@]341 | 10.4 | – | > 100 nM | – | – | 40.6 nM | > 2.5 | – | 424 nM | – | – | – | – | – | –
4 | CN1CC[C@]23c4c5ccc(O)c4O[C@H]2[C@@H](NC(=O)c2ccncc2)C=C[C@H]3[C@H]1C5 | 32.5 | 38% | 77.9 nM | – | 114% | 2 nM | 39 | 4.62 nM | 65 nM | – | 2 µg | – | – | – | –
5 | CN1CC[C@]23c4c5ccc(O)c4O[C@H]2[C@@H](NC(=O)c2ccncc2)CC[C@H]3[C@H]1C5 | 53.2 | 78% | > 100 nM | – | 115% | 3.73 nM | > 26.8 | 8.16 nM | 198 nM | – | 0.7 µg | Active | Active | inactive | –
6 | CN1CC[C@]23c4c5ccc(O)c4O[C@H]2[C@@H](NC(=O)c2cccnc2)CC[C@H]3[C@H]1C5 | 39.6 | 83% | 119 nM | – | 117% | 3.29 nM | 36.2 | 7.98 nM | 130 nM | – | 1.8 µg | Active | Active | inactive | –
7 | CN1CC[C@]23c4c5ccc(O)c4O[C@H]2[C@@H](O)C=C[C@H]3[C@H]1C5 [MORPHINE] | – | – | – | – | – | – | – | – | – | – | 0.53 µg | – | – | – | Active
8 | CN1CC[C@]23c4c5ccc(O)c4O[C@H]2[C@@H](NC(=O)c2ccncc2)CC[C@@]3(O)[C@H]1C5 | 24.7 | – | > 100 nM | – | 115% | 7.02 nM | > 14.2 | 26.4 nM | 173 nM | – | – | – | – | – | –
9 | CN1CC[C@]23c4c5ccc(O)c4O[C@H]2[C@H](NC(=O)/C=C/c2ccccc2)C=C[C@H]3[C@H]1C5 | – | – | – | 106% | 95.3% | – | – | – | – | – | – | – | – | – | –
